Tests used:
Type in all cases: functional
[1] = Effect of compound on oxygen affinity, was expressed as P50 (mmHg) at 5 mM concentration in the absence of Inositol hexa phosphate (IHP)
In short: (§1)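 Human hemoglobin A (1.0 mM) treated with reagent in 0.1 M Tris-HCl buffer, pH 7.3, at 37 °C for 2 h. Extent of modification and oxygen affinity (p50, mm) then determined by a previously described method; p50 read with and without inositol hexaphosphate. Reagent concentration uncertain for some compounds owing to incomplete solubility.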

[2] = Effect of compound on oxygen affinity, was expressed as P50 (mmHg) at 10 mM concentration in the presence of 2 mM Inositol hexa phosphate (IHP)
In short: (§2)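 Hemoglobin A (1.0 mM) incubated with carbamate reagent in 0.1 M Tris-HCl, pH 7.3, at 37 °C for 2 h. Extent of modification and oxygen affinity (p50, mmHg) then measured by a previously described method. Oxygen binding was read with and without inositol hexaphosphate. At 10 mM, reagent concentration is uncertain for some compounds because of incomplete solubility.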

[3] = Effect of compound on modification of oxy form of hemoglobin was expressed as percent modification at 10 mM concentration; in short: as §1
[4] = Effect of compound on oxygen affinity, was expressed as P50 (mmHg) at 5 mM concentration in the presence of Inositol hexa phosphate (IHP); in short: as §1
[5] = Effect of compound on modification of oxy form of hemoglobin was expressed as percent modification at 5 mM concentration; in short: as §1
[6] = Effect of compound on modification of deoxy form of hemoglobin was expressed as percent modification at 5 mM concentration; in short: as §1
[7] = Effect of compound on oxygen affinity, was expressed as P50 (mmHg) at 10 mM concentration in the absence of Inositol hexa phosphate (IHP); in short: as §2
[8] = Effect of compound on oxygen affinity, expressed as P50 (mmHg) at 5 mM concentration in the presence of Inositol hexa phosphate (IHP); in short: as §2
[9] = Effect of compound on modification of oxy form of hemoglobin expressed as percent modification at 10 mM concentration; in short: as §2
[10] = Effect of compound on modification of oxy form of hemoglobin expressed as percent modification at 5 mM concentration; in short: as §2
[11] = Effect of compound on oxygen affinity, expressed as P50 (mmHg) at 10 mM concentration in the presence of 2 mM Inositol hexa phosphate (IHP); in short: as §2
[12] = Effect of compound on modification of deoxy form of hemoglobin expressed as percent modification at 5 mM concentration; in short: as §2
[13] = Effect of compound on oxygen affinity, expressed as P50 (mmHg) at 10 mM concentration in the absence of Inositol hexa phosphate (IHP); in short: as §2
[14] = Effect of compound on oxygen affinity, expressed as P50 (mmHg) at 5 mM concentration in the absence of Inositol hexa phosphate (IHP); in short: as §2
[15] = Effect of compound on modification of oxy form of hemoglobin was expressed as percent modification at 10 mM concentration, concentration is uncertain due to incomplete solubility; in short: as §2

SMILES | P50 [1] | P50 [2] | Modification of hemoglobin [3] | P50 [4] | Modification of hemoglobin [5] | Modification of hemoglobin [6] | P50 [7] | P50 [8] | Modification of hemoglobin [9] | Modification of hemoglobin [10] | P50 [11] | Modification of hemoglobin [12] | P50 [13] | P50 [14] | Modification of hemoglobin [15]
CN(C)C(=O)Oc1c(Br)cc(Br)cc1C(=O)OCc1ccccc1 | 6 mmHg | 41 mmHg | 0% | 41 mmHg | 0% | 0% | 7 mmHg | – | – | – | – | – | – | – | –
CN(C)C(=O)Oc1ccccc1C(=O)OCc1ccccc1 | 6 mmHg | 44 mmHg | 0% | 42 mmHg | 0% | 0% | 6 mmHg | – | – | – | – | – | – | – | –
NC(=O)Oc1ccccc1C(=O)OCc1ccccc1 | 6 mmHg | – | – | 37.5 mmHg | 45% | 46% | – | – | – | – | – | – | – | – | –
COC(=O)c1ccc(OC(N)=O)cc1 | 6 mmHg | 23 mmHg | 89% | 33 mmHg | 61% | 58% | 6.5 mmHg | – | – | – | – | – | – | – | –
NC(=O)Oc1ccccc1C(=O)O | 6 mmHg | 22 mmHg | 94% | 33 mmHg | 62% | 58% | 6 mmHg | – | – | – | – | – | – | – | –
NC(=O)Oc1ccccc1 | – | – | – | – | – | – | – | 39 mmHg | 67% | 44% | 30 mmHg | 40% | 5 mmHg | 6 mmHg | –
CN(C)C(=O)Oc1ccccc1C(=O)O | – | 42 mmHg | – | – | – | – | 6 mmHg | – | – | – | – | – | – | – | 0%
COC(=O)c1ccccc1OC(N)=O | 6 mmHg | 25 mmHg | 83% | 35 mmHg | 54% | 52% | 6 mmHg | – | – | – | – | – | – | – | –

Source: ChEMBL document CHEMBL1123749, “O-carbamoylsalicylates: agents for modification of hemoglobins” (J Med Chem, 1987)
